The results in this text go back to ChEMBL document CHEMBL4837208, “1,2,4-Triazolo[1,5-a]pyrimidines: Efficient one-step synthesis and functionalization as influenza polymerase PA-PB1 interaction disruptors” (Eur J Med Chem, 2021).

The nature of data set [1]: Cytotoxicity against MDCK cells assessed as reduction in cell viability incubated for 48 hrs by MTT assay. Format: cell-based, Canis lupus familiaris. The settings on record: dog. Put shortly:
(§1)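 MDCK cells (2 × 10⁴/well) grown 24 h, then given serial compound dilutions or DMSO in DMEM with 10% FBS for 48 h at 37 °C. MTT (5 mg/mL in PBS) added for 4 h. Lysed overnight with 10% SDS/0.01 N HCl, then OD read at 620 nm. CC50 is the concentration reducing viability by 50%. At least three independent experiments in duplicate.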
(Tetrazolium assays rely on reduction of a dye to a coloured formazan, in cell work by metabolically active cells.)

The next data set deals with SARS-CoV-2. Kind of data set: microbe, parasite or virus in culture. It counts as functional, organism-based, Vero E6. The settings on record: Severe acute respiratory syndrome coronavirus 2, Vero C1008.
Data set [2] concerns Influenza A virus. Briefly: Antiviral activity against Influenza A virus A/PR/8/34(H1N1) infected in MDCK cells assessed as inhibition of plaque formation for 48 hrs by plaque reduction assay. It counts as functional, organism-based. The note with it: A/Puerto Rico/8/1934(H1N1). Put shortly:
(§2)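 MDCK monolayers (5 × 10⁵ cells/well, seeded 24 h earlier) washed with serum-free DMEM. Infected with A/PR/8/34 at 40 PFU/well for 1 h at 37 °C, in DMEM with TPCK-trypsin and 0.14% BSA, with compound or DMSO present. Overlay of the same medium plus 1.2% Avicel and compound. At 48 h, fixed with 4% formaldehyde and stained with 0.1% toluidine blue. Plaques counted against DMSO control set at 100%. At least three independent experiments in duplicate.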
For orientation: Plaque reduction counts the foci of infection that form in a cell layer.

Data set [3] addresses PA/PB1 (Influenza A virus (A/Puerto Rico/8/1934(H1N1)), UniProt P03431+P03433). Briefly: Inhibition of Influenza A virus 6 His-tagged PA (239 to 716 residues) expressed in Escherichia coli BL21 pLysS/GST-tagged PB1 (1 to 25 residues) expressed in Escherichia coli protein-protein interaction using 3.3',5,5' tetramethyl benzidine as substrate by ELISA. Put shortly: (§3)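 Wells coated with 400 ng 6His-PA(239–716), E. coli BL21(DE3)pLysS-expressed, for 3 h at 37 °C, then blocked with 2% BSA/PBS for 1 h. Then 200 ng GST-PB1(1–25), or GST alone as control, added with compound at various concentrations, overnight at room temperature. Bound PB1 detected with HRP-anti-GST antibody (1:4000 in PBS/2% FBS). IC50 is the concentration halving PA–PB1 binding. At least three independent experiments in duplicate.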
On the technique in general: ELISA stands for enzyme-linked immunosorbent assay.

Data set [4] is described as follows: Cytotoxicity against African green monkey Vero E6 cells assessed as reduction in cell viability incubated for 1 to 2 hrs by MTS assay. It counts as cell-based, Vero C1008. The settings on record: chlorocebus sabaeus, time 1-2 hrs. Put shortly:
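Vero E6 cell viability measured by the colorimetric formazan-based MTS assay. Means of duplicate experiments.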

The target in data set [5] is RNA-directed RNA polymerase (Influenza A virus (strain A/Puerto Rico/8/1934 H1N1), UniProt P03428+P03431+P03433). Kind of data set: Inhibition of RdRP activity in Influenza A virus A/PR/8/34(H1N1) infected in HEK293T cells incubated for 24 hrs by minireplicon based dual luciferase assay. It counts as cell-based, Influenza A virus (A/Puerto Rico/8/1934(H1N1)). Put shortly: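 HEK293T cells (2 × 10⁵/well) plated overnight. Calcium-phosphate transfected with PB1, PB2, PA and NP plasmids (100 ng each), pPolI-Flu-ffLuc reporter (50 ng) and pRL-SV40 (50 ng), with compound or DMSO. Medium replaced at 5 h with compound-containing DMEM. Dual luciferase read at 24 h post-transfection. Firefly normalised to Renilla, with DMSO set at 100% polymerase activity.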

Data set [6] has as its target PA/PB1 (Influenza A virus (A/Puerto Rico/8/1934(H1N1)), UniProt P03431+P03433). Kind of data set: Inhibition of Influenza A virus PA-PB1 protein-protein interaction by ELISA. It counts as protein assay. Put shortly: as §3
For data set [7], the system named is Influenza A virus. Briefly: Antiviral activity against Influenza A virus A/PR/8/34(H1N1) infected in MDCK cells assessed as inhibition of viral replication by plaque reduction assay. It counts as functional, organism-based. The note with it: A/Puerto Rico/8/1934(H1N1). Put shortly:
as §2

Data set [8] is described as follows: Cytotoxicity against MDCK cells assessed as reduction in cell viability by MTT assay. It counts as cell-based, Canis lupus familiaris. The note with it: dog. Put shortly: as §1

As a reminder, the CC50 is the concentration that lowers cell viability or growth by half. Broadly, the EC50 is the concentration at which the effect is half-maximal. With `Cc1cc(-c2ccccc2)nc2nc(NC(=O)c3ccc(O)c(O)c3)nn12`, the CC50 at 48 h in data set [1] came out at 112 µM. Besides, the EC50 in the data set on SARS-CoV-2 and with Influenza A virus [2] was above 100 µM in each case.
For orientation: IC50 means the concentration that gives 50% inhibition. Compound `NC(=O)c1c(NC(=O)c2nc3nccc(-c4ccccc4)n3n2)sc2c1CCCCC2` displayed an IC50 in data set [3] of 22 µM. Further, the CC50 at 48 h in data set [1] is above 200 µM. Moreover, the EC50 in the data set with Influenza A virus [2] was above 60 µM.
On to `COc1ccc(C(=O)Nc2nc3nc(-c4ccccc4)cc(C)n3n2)cc1`, for which the CC50 at 48 h in data set [1] was above 250 µM. Also, the EC50 in the data set on SARS-CoV-2 and in the data set on Influenza A virus [2] was above 100 µM each time.
In the case of `NC(=O)c1ccccc1NC(=O)c1nc2nccc(-c3ccccc3)n2n1`, in data set [3], half-maximal inhibition (IC50) required 21 µM. Moreover, the CC50 at 48 h in data set [1] was above 250 µM. The EC50 with Influenza A virus [2] is above 100 µM.
On the same counts, the results for `O=C(Nc1nc2nc(-c3ccccc3)cc(O)n2n1)c1ccccc1` are 21 µM, above 250 µM and above 100 µM.
As for `NC(=O)c1c(NC(=O)c2nc3ncc(-c4ccccc4)cn3n2)sc2c1CCCCC2`, inhibition in data set [3] was half-maximal at 35 µM (IC50). Also, in [1], the cytotoxic concentration (CC50) at 48 h was 100 µM. Also, the EC50 with Influenza A virus [2] was above 80 µM.
Take `Cc1cc(-c2ccccc2)nc2nc(NC(=O)c3ccc(N)cc3)nn12`: the CC50 at 48 h in [1] was above 250 µM. The figures for the EC50 in the data set with SARS-CoV-2 and with Influenza A virus [2] were 44 µM and above 100 µM, respectively.
In data set [3], `COC(=O)c1ccccc1NC(=O)c1nc2nc(C)cc(-c3ccccc3)n2n1` yielded an IC50 of 26.5 µM. Moreover, the CC50 at 48 h in data set [1] is above 250 µM. For the same compound, the EC50 with Influenza A virus [2] is above 80 µM.
As for `Cc1cc(-c2ccccc2)nc2nc(NC(=O)c3ccccc3F)nn12`, in data set [1], the CC50 at 48 h is above 250 µM. The results for the EC50 in the data set on SARS-CoV-2 and in the data set on Influenza A virus [2] were 30.6 µM and above 100 µM, respectively.
In the case of `Cc1cc(-c2ccccc2)nc2nc(C(=O)Nc3ccccc3F)nn12`, in data set [1], the CC50 at 48 h was above 250 µM. In [4], the CC50 is above 100 µM. For the same compound, the concentration giving a half-maximal response (EC50) amounted to 34.5 µM with SARS-CoV-2 and 83.8 µM in the data set on Influenza A virus [2].
Compound `Cc1cc(-c2ccccc2)nc2nc(-c3nc4ccccc4c(=O)o3)nn12` gave an IC50 in data set [3] of 123 µM. Further, the CC50 at 48 h in data set [1] was above 200 µM. For the same compound, in the data set with Influenza A virus [2], the EC50 was above 100 µM.
`COC(=O)c1ccccc1NC(=O)c1nc2nc(-c3ccccc3)cc(C)n2n1` registered an IC50 in data set [3] of 22.3 µM. In addition, the CC50 at 48 h in [1] was above 250 µM. In addition, in the data set with Influenza A virus [2], the EC50 was above 100 µM.
On to `NC(=O)c1ncn([C@@H]2O[C@H](CO)[C@@H](O)[C@H]2O)n1` [RIBAVIRIN], for which the EC50 was 16 µM in data set [5] and 10 µM in the data set on Influenza A virus [2]. Also, the CC50 at 48 h in [1] is above 250 µM.
Take `Cc1cc(-c2ccccc2)n2nc(-c3nc4ccccc4c(=O)o3)nc2n1`: the EC50 in data set [5] stood at 21 µM; in the data set with Influenza A virus [2], 16 µM. In [3], this compound displayed an IC50 of 19.5 µM. Further, the CC50 at 48 h in data set [1] is above 250 µM.
Take `COc1ccc(C(=O)Nc2nc3n(n2)C(c2ccccc2)C=C(C)N3)cc1` (configuration not stated): the IC50 in data set [6] turned out to be 171 µM. In addition, the concentration for a half-maximal effect (EC50) in the data set on Influenza A virus [7] is above 100 µM. In data set [8], the CC50 was found to be 240 µM.
Compound `NC(=O)c1ccccc1NC(=O)c1nc2ncc(-c3ccccc3)cn2n1` had an IC50 in data set [3] above 200 µM. For the same compound, the CC50 at 48 h in [1] is above 250 µM. In the data set on Influenza A virus [2], the EC50 is above 100 µM.
On to `O=C(Nc1nc2ncc(-c3ccccc3)cn2n1)c1ccccc1`, for which the IC50 in data set [3] was above 200 µM. In addition, the CC50 at 48 h in data set [1] is above 250 µM. In addition, the EC50 with Influenza A virus [2] is above 100 µM.
Regarding `Cc1cc(-c2ccccc2)nc2nc(NC(=O)c3ccc([N+](=O)[O-])cc3)nn12`, the CC50 at 48 h in data set [1] is above 250 µM. Also, the EC50 with SARS-CoV-2 and with Influenza A virus [2] was above 100 µM in each case.
Compound `N#C[C@@]1(c2ccc3c(N)ncnn23)O[C@H](CO)[C@@H](O)[C@H]1O` [GS-441524] had an EC50 in the data set with SARS-CoV-2 of 0.89 µM.
For `CCCOc1ccc(C(=O)Nc2nc3nc(-c4ccccc4)cc(C)n3n2)cc1`, in [1], the CC50 at 48 h is 247 µM. Further, the EC50 in the data set with SARS-CoV-2 is 65.3 µM; in the data set on Influenza A virus [2] it was above 100 µM.
Consider `O=C(Nc1nc2nc(-c3ccccc3)ccn2n1)c1ccccc1`, for which the IC50 in data set [3] was determined as 165 µM. The CC50 at 48 h in data set [1] is above 250 µM. In addition, the EC50 with Influenza A virus [2] was above 100 µM.
`Cc1cc(-c2ccccc2)nc2nc(C(=O)Nc3ccccc3C(=O)O)nn12` returned an IC50 in [3] of 32 µM. Further, in [1], the CC50 at 48 h is above 250 µM. The EC50 in the data set with Influenza A virus [2] is above 100 µM.
With `Cc1cc(-c2ccccc2)n2nc(C(=O)Nc3ccccc3C(=O)O)nc2n1`, the IC50 in [3] stood at 116 µM. In [1], the CC50 at 48 h is above 250 µM. In addition, the EC50 with Influenza A virus [2] is above 100 µM.
`O=C(Nc1nc2nccc(-c3ccccc3)n2n1)c1ccccc1` returned an IC50 in [3] above 200 µM. Also, in data set [1], the CC50 at 48 h is above 250 µM. The EC50 in the data set on Influenza A virus [2] was above 100 µM.
